Test results published in ChEMBL document CHEMBL4513216, “Probing the Open Global Health Chemical Diversity Library for Multistage-Active Starting Points for Next-Generation Antimalarials” (ACS Infect Dis, 2020).

Assay: Toxicity liver stage against HepG2, at 10uM
Format: cell-based
Parameters: test concentration 10 uM, cell line HepG2-A16-CD81EGFP
Settings: human, HepG2-A16-CD81EGFP cells; read-out: INHIBITION
Summary of the method: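 Uninfected HepG2-A16-CD81EGFP cells, 3 × 10^3 per well, 1536-well, plated on prespotted compound at 10 μM final, parasite-free screening media added to match infected plates; puromycin 10 μM positive, DMSO 0.5% negative; run in parallel with 48 h PbLuc assay at 37 °C, 5% CO2; viability by CellTiter-Glo luminescence, normalized to controls.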

Row | Compound | cytotoxicity at 10 µM
1 | Cc1sc(N)nc1-c1ccc(Cl)cc1 | -2.75%
2 | COc1ccc(CN2CCOC[C@H](OCCC(C)C)C2)cc1 | -4.04%
3 | CC(C)(C)CN[C@@H]1CO[C@H](CNC(=O)c2cccs2)[C@H]1O | -4.23%
4 | COCCCNC(=O)N1CCN(C(=O)c2nsc3ccccc23)CC1 | 12%
5 | CCCc1cc(=O)[nH]c2nnc(SCC(=O)OCC)n12 | 10.8%
6 | O=S(=O)(c1cccnc1)N1CCN(CC(O)c2cccs2)CC1 (centres undefined) | -4.21%
7 | O=C(c1nnn(-c2ccccc2)n1)N(CCO)CCO | -1.48%
8 | O=C(C1CCC2(CCN(c3ncccn3)CC2)CO1)N1CCCC1 (centres undefined) | 5.59%
9 | COC[C@@H]1CC[C@H]2[C@H](CCN2S(=O)(=O)Cc2ccccc2)O1 | 7.43%
10 | N#Cc1ccc(OC[C@]23COC[C@H]2CN(c2ncccn2)C3)nc1 | -1.84%
11 | CC(=O)N1CCCC2(CN(Cc3ccncc3)CCO2)C1 (centres undefined) | 7.22%
12 | Cn1cc(C(=O)N[C@H]2CN(S(C)(=O)=O)[C@@H]3CCCO[C@H]23)cn1 | -16%
13 | c1nc(N2CCOCC2)nc2c1COCC21CCN(CC2CC2)C1 (centres undefined) | 9.69%
14 | CCOc1ccc(CNCCCn2ccnc2)cc1OC | -4.78%
15 | COc1ccc(-n2nc(C(C)=O)c(C(C)=O)c2C)cc1Cl | -0.145%
16 | Cc1cs/c(=N\C(=O)Cn2nc(N3CCOCC3)ccc2=O)[nH]1 | -5.07%
17 | O=C(Cn1cc(I)cn1)N1CCCCCC1 | 8.9%
18 | Cn1cc(CN2CCC(c3cc(COc4ccc(Cl)cc4)[nH]n3)C2)cn1 (centres undefined) | 0.0085%
19 | CN1CCN(c2ncccn2)CC1C(N)=O (centres undefined) | 15.4%
20 | CC(C)Nc1n[nH]c2nc(C3CCN(C(=O)c4ccccn4)C3)ccc12 (centres undefined) | 17%
21 | CN1CCCC(Cc2nccnc2Cl)CC1 (centres undefined) | 0.368%
22 | CC(C)N1CCC(c2cccc(C(=O)N(C)C)n2)CC1 | 9.23%
23 | NC(=O)C1(c2cnccn2)CCCN1Cc1ccc(Cl)cc1 (centres undefined) | -0.085%

Row | Compound | cytotoxicity at 10 µM
24 | CNC(=O)CCc1cc(C)nc(C2CCCN2)n1 (centres undefined) | 1.77%
25 | O=S(=O)(Nc1ccc(N2CCOCC2)cc1)c1cccc(F)c1 | 12%
26 | Cc1cnn(-c2ccc(S(=O)(=O)N(C)CC(C)(CO)CO)cc2F)c1 | 12.5%
27 | CCOCC(=O)N1CCC(C(O)c2ccc(F)cc2)CC1 (centres undefined) | -3.83%
28 | CCc1ccc(C(=O)N2CCCN(Cc3csc(CC)n3)CC2)o1 | -1.86%
29 | Cc1ccc(N(CC(=O)N2CCCCC2)C(=O)C2CCCO2)cc1 (centres undefined) | 13.9%
30 | Cc1ccc(CNC(=O)N2CCN(S(C)(=O)=O)CC2)n1C | 2.22%
31 | COC(=O)c1cc(NCC(=O)NC(N)=O)cc(C(F)(F)F)c1 | -1.06%
32 | CCc1nc(CN2CCCC(N(C)CCn3cncn3)C2)no1 (centres undefined) | -6.5%
33 | O=C(Nc1cnc(C2CC2)nc1)N1CCC(CN2CCCC2)C1 (centres undefined) | 18.8%
34 | O=C(NCc1ccccc1CN1CCCCC1)Nc1nncs1 | 0.513%
35 | CSc1cc2c(cc1NC(=O)NCc1ccco1)OCCO2 | -5.08%
36 | Cc1cc2n(n1)CC(CNC1CCN(C(=O)c3ccco3)CC1)CN2 (centres undefined) | 4%
37 | COc1cc(NC(=O)c2ccc(C)cc2C)c(C(=O)N(C)C)cc1OC | -0.414%
38 | CSCC(CCO)NC(=O)Nc1ccc(C)cc1C (centres undefined) | 1.82%
39 | O=C1CC(Cc2ccc(NC(=O)c3cccc(F)c3)cc2)C(=O)N1 (centres undefined) | -1.39%
40 | COc1ccnc(NC(=O)c2ccsc2)c1 | -0.747%
41 | CC(CO)N1CCN(C(=O)OC(C)(C)C)CC1 (centres undefined) | -7.85%
42 | CC(C)=CCS(=O)(=O)Cc1noc(CC(C)C)n1 | -4.59%
43 | Cn1cc(NC(=O)Cc2cccs2)c(=O)n(C)c1=O | 0.393%
44 | O=C(c1cnccn1)N1CCN(c2ccnc3ccsc23)CC1 | 12.6%
45 | CC(C)c1nc2n(n1)CC(NCC(=O)N(C)Cc1cccs1)CC2 (centres undefined) | -10.2%
46 | Cc1cccc(C)c1OCCNC(=O)C[S+]([O-])C1CCCC1 (centres undefined) | -136%

Row | Compound | cytotoxicity at 10 µM
47 | c1cncc(CN2CCC(NCCc3ccc4c(c3)CCO4)CC2)c1 | 5.41%
48 | CCc1cnccc1C(=O)NC1CCN(C(=O)OC)CC1 | 9.09%
49 | CC(C)c1nc(/C=C/c2ccc(O)c(Cl)c2)ncc1C(=O)O | -1.7%
50 | CNS(=O)(=O)CC(=O)NC(C)Cc1cccc(Cl)c1 (centres undefined) | -8.15%
51 | COc1ccc(CCn2cnc(C#N)n2)cc1 | 0.866%
52 | N#Cc1cc(S(N)(=O)=O)ccc1NC1CCc2ccc(F)cc21 (centres undefined) | 8.08%
53 | O=C(Cn1cc(-c2ccccc2)cn1)N1CCNC1=O | 6.74%
54 | O=C1C(Nc2ccc3nccnc3n2)CCN1c1ccccc1F (centres undefined) | -10%
55 | O=C1CC(Nc2ccc3nccnc3n2)CN1c1ccccc1 (centres undefined) | -7.76%
56 | CC(C)(C)c1ncc(CNCC2CCCn3ccnc32)s1 (centres undefined) | -6.76%
57 | Cc1cc(C#N)ccc1S(=O)(=O)N1CCN(C)Cc2ccccc21 | 5.34%
58 | CC(=O)NCCNC(=O)c1cnc(-c2ccccc2)nc1 | 6.56%
59 | OCC1CCCN1c1cc(NCCc2c[nH]c3ccccc23)ncn1 (centres undefined) | -7.06%
60 | CN(C)CCn1c2c(ccc1=O)CCN(Cc1ccncc1)CC2 | 3.97%
61 | COCCCNC(=O)c1ccn(-c2ccc3ccccn23)n1 | -0.987%
62 | COc1cc(-c2cc(OC)c(OC)c(OC)c2)ncn1 | -2.31%
63 | CC(C)Nc1nc2c(s1)C(=O)CN(C(=O)NCCc1ccccc1)C2 | -5.55%
64 | COc1ccccc1OC1CN(C(=O)Cc2c(C)nc3ccccn23)C1 | -2.27%
65 | CCCc1cc(NCCCC2CCOC2)n2nccc2n1 (centres undefined) | -0.247%
66 | CCc1nnc(CN(C)Cc2nc(-c3ccccc3Cl)oc2C)o1 | -7.43%
67 | Cc1cccc(C2CCCN(C(=O)C3CCN(CC(N)=O)CC3)C2)c1 (centres undefined) | -7.18%
68 | O=C(CCCN1CCCCC1)N1CCC(c2nnc[nH]2)CC1 | -7.92%
69 | COC(=O)[C@H]1C[C@@H](O)CCN1S(=O)(=O)c1c(C)cc(OC)c(C)c1C | -16.2%

Row | Compound | cytotoxicity at 10 µM
70 | COCCN(Cc1cccs1)C(=O)c1ccc(=O)n(C)c1 | -4.78%
71 | COc1ccc2[nH]c(CNc3cc(C4CCNCC4)nc(C)n3)cc2c1 | -13.4%
72 | CC(NC(=O)Nc1ccccc1CN1CCOCC1)c1nnc(N)s1 (centres undefined) | 4.84%
73 | CN(Cc1n[nH]c2c1CCC2)C(=O)c1cc(-c2cccn2C)n[nH]1 | 5.12%
74 | CN(C)c1nc(-c2ccncc2)nc2c1CCN(C(=O)[C@H](N)CO)C2 | 8.01%
75 | Cc1ccc(Cl)c(CN2CCC(c3nccn3C(C)C)CC2)c1F | 4.8%
76 | Cc1ccc2[nH]c(=O)cc(C(=O)NCCCn3nccc3C3CC3)c2c1 | -4.35%
77 | COCCN(Cc1nccs1)C(=O)c1c(C)cc(C)[nH]c1=O | 0.0773%
78 | CCc1ncc2c(n1)CN(C(=O)COC)C2 | -19.4%
79 | CNc1nc(C(=O)N2CCCC(c3nccn3CC3CCC3)C2)cs1 (centres undefined) | -16.7%
80 | CCc1nc(CN2CCOC(Cn3cncn3)C2)no1 (centres undefined) | -5.71%
81 | COc1ncccc1CNC(=O)c1cnc(C)cn1 | -4.69%
82 | COCCN(Cc1nc2c(cnn2C)c(=O)[nH]1)C(C)COC (centres undefined) | -4.6%
83 | CCN(CC)C(=O)Cn1ccc2cc(NC(=O)COC)ccc21 | -7.89%
84 | CCc1noc(CN2CCN(C(=O)N(CC)CC)CC2)n1 | -1.67%
85 | CCOc1ccnc(N2CCCN(C(=O)c3cc[nH]c3C)CC2)n1 | 0.893%
86 | CCc1n[nH]c(C2CN(C(=O)c3cc4c(s3)CCC4)CCO2)n1 (centres undefined) | -4.98%
87 | Cc1cc(CN2CCN(C(=O)NCc3ccoc3)CC2)no1 | -22.5%
88 | Cc1noc(C)c1CN1CCOC(CNc2cccnn2)C1 (centres undefined) | -19%
89 | Cc1noc(CCCC(=O)NCC2CCS(=O)(=O)C2)n1 (centres undefined) | -16.4%
90 | CN(C)c1cc(CNC(=O)c2ccc(F)cc2)ccn1 | -22.9%
91 | OCC1CCCN1c1cc(NCc2cccnc2)ncn1 (centres undefined) | -16.6%
92 | Cc1ncsc1CNC(=O)N(CCCO)C1CCc2ccccc21 (centres undefined) | -9.99%

Row | Compound | cytotoxicity at 10 µM
93 | CCN1CCN(c2ccc(CNC(=O)Cc3c(C)noc3C)cn2)CC1 | -12.2%
94 | Cc1cc(NC(=O)CN2CCCC2c2noc(C(C)C)n2)on1 (centres undefined) | -6.31%
95 | COc1cccc(C(=O)NC(CC(=O)O)c2cccs2)c1OC (centres undefined) | -8.66%
96 | Cn1nc2c(cc1=O)CN(CCN1CCCC1=O)CC2 | -31.1%
97 | COc1cccc(C(=O)N2CCCCC2c2nccs2)c1OC (centres undefined) | -14.4%
98 | CC(C)Oc1ncccc1CNC(=O)c1ccc(=O)[nH]n1 | -23.8%
99 | Cc1ccc(NC(=O)C2CSCN2C(=O)c2cc[nH]n2)c(C)c1 (centres undefined) | -6.1%
100 | CC(Cn1cccn1)NC(=O)NCCc1ccc(Cl)s1 (centres undefined) | -3.56%
101 | CC(C)c1noc(CCCC(=O)NC2CCS(=O)(=O)C2)n1 (centres undefined) | 4.67%
102 | CC(C)c1nnc2n1CCN(C(=O)c1ccc3cc[nH]c3c1)C2 | 4.02%
103 | O=C(c1ccccc1-n1cccn1)N1CCCN(c2cccnn2)CC1 | 7.03%
104 | O=C1NCCCCC1NCc1csc(-c2ccc(F)cc2)n1 (centres undefined) | -13.5%
105 | c1ccc(N2CCC3(COCCN(Cc4cccs4)C3)C2)nc1 (centres undefined) | 1.85%
106 | COCCC(=O)N1CCN(CC2CC2)c2nc(C)ccc2C1 | 9.88%
107 | Cc1noc([C@@H]2C[C@H]3CN(CC4CCOCC4)C[C@H]3O2)n1 | -137%
108 | CN1CCOCC12CCN(c1nncs1)CC2 | 8.16%
109 | CNC(=O)C1Cn2ccnc2C2(CCN(C(=O)c3ccoc3C)CC2)O1 (centres undefined) | -157%
110 | Cc1noc([C@]23COC[C@H]2CN(C(C)C)C3)n1 | 1.44%
111 | O=C1COC2(CCN(Cc3ccc(F)cc3)CC2)CN1 | -25.7%
112 | CC(C)Nc1ccc2nc(C3CCN(C(C)C)CC3)nn2c1 | -20.4%
113 | CC(C)CN1CCC2(CCN(CC3CC3)CC2)C1=O | 7.37%
114 | c1cncc(C[C@H]2[C@H](N3CCOCC3)CCN2Cc2cccs2)c1 | 8.34%
